Data as given in article PMC2853048 (Journal of medicinal chemistry, 2009).

Target: T1, human Gli1 (Homo sapiens, UniProt P08151)
T1 sequence (P08151 1-1106): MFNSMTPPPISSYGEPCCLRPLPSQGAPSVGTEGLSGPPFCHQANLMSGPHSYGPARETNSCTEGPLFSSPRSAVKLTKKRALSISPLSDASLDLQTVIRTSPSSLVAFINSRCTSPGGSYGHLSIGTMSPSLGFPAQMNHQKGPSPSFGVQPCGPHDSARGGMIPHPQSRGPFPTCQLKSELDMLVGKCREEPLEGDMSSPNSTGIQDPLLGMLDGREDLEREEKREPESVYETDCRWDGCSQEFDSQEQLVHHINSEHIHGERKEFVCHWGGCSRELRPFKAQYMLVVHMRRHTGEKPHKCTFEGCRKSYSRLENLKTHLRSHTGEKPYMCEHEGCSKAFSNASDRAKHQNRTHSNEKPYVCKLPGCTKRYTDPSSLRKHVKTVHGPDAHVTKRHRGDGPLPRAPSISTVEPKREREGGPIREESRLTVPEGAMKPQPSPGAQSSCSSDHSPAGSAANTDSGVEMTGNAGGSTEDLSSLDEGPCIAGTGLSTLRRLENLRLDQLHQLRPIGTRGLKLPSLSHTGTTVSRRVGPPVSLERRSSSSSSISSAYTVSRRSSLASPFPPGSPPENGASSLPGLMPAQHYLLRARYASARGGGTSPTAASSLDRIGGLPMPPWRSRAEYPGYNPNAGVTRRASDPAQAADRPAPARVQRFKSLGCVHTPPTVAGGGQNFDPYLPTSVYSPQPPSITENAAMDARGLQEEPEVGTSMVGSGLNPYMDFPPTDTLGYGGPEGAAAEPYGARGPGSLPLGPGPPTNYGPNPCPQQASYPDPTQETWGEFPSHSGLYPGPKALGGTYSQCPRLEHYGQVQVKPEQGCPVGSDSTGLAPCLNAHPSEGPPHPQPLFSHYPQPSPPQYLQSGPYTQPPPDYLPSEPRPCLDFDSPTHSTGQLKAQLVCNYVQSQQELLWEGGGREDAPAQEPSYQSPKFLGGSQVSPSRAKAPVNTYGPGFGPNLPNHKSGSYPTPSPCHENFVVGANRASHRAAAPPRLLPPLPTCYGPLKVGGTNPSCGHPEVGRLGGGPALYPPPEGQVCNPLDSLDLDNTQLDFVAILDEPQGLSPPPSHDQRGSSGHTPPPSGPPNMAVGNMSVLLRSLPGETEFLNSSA
Assay: Gli-mediated transcription reporter assay in C3H10T1/2 cells with exogenous Gli1
Format: cell-based
Settings: C3H10T1/2 cells, from IC50 values

Q: For `C[C@H](C(=O)N(CCc1ccc(O)cc1)CCc1ccc(O)cc1)c1cccc(C(=O)c2ccccc2)c1` [Compound 65, (S)-2-(3-Benzoylphenyl)-N,N-bis(4-hydroxyphenethyl)propanamide], which “inhibition selectivity of Gli1-mediated transcription over Gli2-mediated transcription” value is on record?
A: least selective

Same assay, conditions: Gli1-transfected C3H10T1/2 cells, 24 h, 20 µM or 40 µM

Q: With `COc1ccc(C(=O)NC[C@@H](C)c2cccc(C(=O)c3ccccc3)c2)cc1` [Compound 57, (S)-N-(2-(3-Benzoylphenyl)propyl)-4-methoxybenzamide] as the compound, how does the “inhibition of Gli1-mediated transcription (Gli-reporter activity), in words” value (from here on “inhibition … (Gli-reporter activity), in words”) read?
A: retained the activity

Q: For “(S)-2-(3-Benzoylphenyl)-N-(4-hydroxy-3-methoxyphenethyl)propanamide [Compound 51]”, which “inhibition … (Gli-reporter activity), in words” value is on record?
A: reduced the activity by about half

Q: With `C[C@H](CNC(=O)NCCc1ccc(O)cc1)c1cccc(C(=O)c2ccccc2)c1` [Compound 60, (S)-1-(2-(3-Benzoylphenyl)propyl)-3-(4-hydroxyphenethyl)urea] as the compound, how does the “inhibition … (Gli-reporter activity), in words” value read?
A: comparable to that of 36

Q: Which “inhibition … (Gli-reporter activity), in words” value does the source give for `COc1ccc(COC[C@@H](C)c2cccc(C(=O)c3ccccc3)c2)cc1` [Compound 58, (S)-(3-(1-(4-Methoxybenzyloxy)propan-2-yl)phenyl)(phenyl)methanone] here?
A: almost no activity

Q: Which “inhibition … (Gli-reporter activity), in words” value does the source give for “(S)-2-(3-Benzoylphenyl)-N-phenethylpropanamide [Compound 48]” here?
A: significantly lower activity than 36

Q: Which “inhibition … (Gli-reporter activity), in words” value does the source give for `C[C@H](COC(=O)Nc1ccc(O)cc1)c1cccc(C(=O)c2ccccc2)c1` [Compound 61, (S)-2-(3-Benzoylphenyl)propyl 4-hydroxyphenylcarbamate] here?
A: substantially decreased the activity

Q: With `CC(C)Cc1ccc(C(C)C(=O)NCCc2ccc(O)cc2)cc1` (stereo not drawn) [Compound 34, N-(4-Hydroxyphenethyl)-2-(4-isobutylphenyl)propanamide] as the compound, how does the “inhibition … (Gli-reporter activity), in words” value read?
A: modest inhibition

Q: With `C[C@H](CNC(=O)CCc1ccc(O)cc1)c1cccc(C(=O)c2ccccc2)c1` [Compound 56, (S)-N-(2-(3-Benzoylphenyl)propyl)-3-(4-hydroxyphenyl)propanamide] as the compound, how does the “inhibition … (Gli-reporter activity), in words” value read?
A: modest increase in the potency

Q: Which “inhibition … (Gli-reporter activity), in words” value does the source give for `C[C@H](CNC(=O)c1ccc(O)cc1)c1cccc(C(=O)c2ccccc2)c1` [Compound 55, (S)-N-(2-(3-Benzoylphenyl)propyl)-4-hydroxybenzamide] here?
A: better activity

Q: Which “inhibition … (Gli-reporter activity), in words” value does the source give for `CC(C(=O)NCCc1ccc(O)cc1)c1cccc(C(=O)c2ccccc2)c1` (racemic) [Compound 37, (±)-2-(3-Benzoylphenyl)-N-(4-hydroxyphenethyl)propanamide] here?
A: lower activity than did 36

Q: For `O=C(Cc1cccc(Oc2ccccc2)c1)NCCc1ccc(O)cc1` [Compound 42, N-(4-Hydroxyphenethyl)-2-(3-phenoxyphenyl)acetamide], which “inhibition … (Gli-reporter activity), in words” value is on record?
A: equipotent

Q: For `O=C(Cc1ccc(Oc2ccccc2)cc1)NCCc1ccc(O)cc1` [Compound 43, N-(4-Hydroxyphenethyl)-2-(4-phenoxyphenyl)acetamide], which “inhibition … (Gli-reporter activity), in words” value is on record?
A: equipotent

Q: Which “inhibition … (Gli-reporter activity), in words” value does the source give for “(S)-2-(3-Benzoylphenyl)-N-(4-methoxyphenethyl)propanamide [Compound 47]” here?
A: decrease in the activity

Q: Which “inhibition … (Gli-reporter activity), in words” value does the source give for `C[C@H](COC(=O)NCCc1ccc(O)cc1)c1cccc(C(=O)c2ccccc2)c1` [Compound 62, (S)-2-(3-Benzoylphenyl)propyl 4-hydroxyphenethylcarbamate] here?
A: substantially decreased the activity

Q: With `O=C(Cc1ccccc1Oc1ccccc1)NCCc1ccc(O)cc1` [Compound 41, N-(4-Hydroxyphenethyl)-2-(2-phenoxyphenyl)acetamide] as the compound, how does the “inhibition … (Gli-reporter activity), in words” value read?
A: decreased activity

Q: With `C[C@H](C(=O)NCCc1ccc(O)cc1)c1cccc(Cc2ccccc2)c1` [Compound 40, (S)-2-(3-Benzylphenyl)-N-(4-hydroxyphenethyl)propanamide] as the compound, how does the “inhibition … (Gli-reporter activity), in words” value read?
A: less potent than 36

Q: For `C[C@H](C(=O)NCc1ccc(O)cc1)c1cccc(C(=O)c2ccccc2)c1` [Compound 53, (S)-2-(3-Benzoylphenyl)-N-((4-hydroxyphenyl)methyl)propanamide], which “inhibition … (Gli-reporter activity), in words” value is on record?
A: decreased activity

Q: With `C[C@H](C(=O)Nc1ccc(O)cc1)c1cccc(C(=O)c2ccccc2)c1` [Compound 54, (S)-2-(3-Benzoylphenyl)-N-(4-hydroxyphenyl)propanamide] as the compound, how does the “inhibition … (Gli-reporter activity), in words” value read?
A: decreased activity

Q: For “(S)-2-(3-Benzoylphenyl)-N-(3-hydroxy-4-methoxyphenethyl)propanamide [Compound 52]”, which “inhibition … (Gli-reporter activity), in words” value is on record?
A: reduced the activity by about half

Q: Which “inhibition … (Gli-reporter activity), in words” value does the source give for “(S)-2-(3-Benzoylphenyl)-N-(4-chlorophenethyl)propanamide [Compound 49]” here?
A: slightly lower activity than 36

Q: Which “inhibition … (Gli-reporter activity), in words” value does the source give for `COc1ccc2cc([C@@H](C)C(=O)NCCc3ccc(O)cc3)ccc2c1` [Compound 38, (R)-N-(4-Hydroxyphenethyl)-2-(6-methoxynaphthalen-2-yl)propanamide] here?
A: lower activity than did 35

Q: For `C[C@H](CNC(=O)Nc1ccc(O)cc1)c1cccc(C(=O)c2ccccc2)c1` [Compound 59, (S)-1-(2-(3-Benzoylphenyl)propyl)-3-(4-hydroxyphenyl)urea], which “inhibition … (Gli-reporter activity), in words” value is on record?
A: comparable to that of 36

Q: With “(S)-2-(3-Benzoylphenyl)-N-(2-hydroxyphenethyl)propanamide [Compound 44]” as the compound, how does the “inhibition … (Gli-reporter activity), in words” value read?
A: slightly decreased at 20 µM

Q: Which “inhibition … (Gli-reporter activity), in words” value does the source give for `C[C@H](C(=O)NCCc1ccc(O)cc1)c1cccc(C(O)c2ccccc2)c1` (stereo partly drawn) [Compound 39, (2S)-2-(3-(Hydroxy(phenyl)methyl)phenyl)-N-(4-hydroxyphenethyl)propanamide] here?
A: less potent than 36

Tested on: endogenous Gli1
Assay: Gli-mediated transcription reporter assay in Rh30 cells
Format: cell-based
Settings: Rh30 cells without cotransfection of exogenous Gli1, 24 h, 10, 20 or 40 µM
Method in brief: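 Rh30 cells were grown in RPMI-1640 with 10% FBS at 37 °C, 5% CO2. At about 70% confluence they were transfected overnight with GliLuc-BS (500 ng/mL) and pRL-CMV (2.5 ng/mL) using Fugene6. Cells were replated, then dosed 18 h later for 24 h. Lysates were read by dual luciferase (firefly/Renilla). DMSO = 0% inhibition; triplicates, SE shown.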

Q: For `CCCN(CCc1ccc(O)cc1)C(=O)[C@@H](C)c1cccc(C(=O)c2ccccc2)c1` [Compound 63, (S)-2-(3-Benzoylphenyl)-N-(4-hydroxyphenethyl)-N-propylpropanamide], which “inhibition of Gli-reporter activity in Rh30 cells, in words” value is on record?
A: downregulated

Tested on: exogenous Gli1 protein
Assay: Western blot of Gli1 protein levels in Gli1-transfected C3H10T1/2 cells
Format: cell-based, human
Settings: not given

Q: For `CCCN(CCc1ccc(O)cc1)C(=O)[C@@H](C)c1cccc(C(=O)c2ccccc2)c1` [Compound 63, (S)-2-(3-Benzoylphenyl)-N-(4-hydroxyphenethyl)-N-propylpropanamide], which “exogenous Gli1 protein level” value is on record?
A: not reduced

Tested on: not listed separately
Assay: Stability of compounds in C3H10T1/2 cell cultures
Format: in vitro ADME, mouse
Settings: 24 hours

Q: For `CCCN(CCc1ccc(O)cc1)C(=O)[C@@H](C)c1cccc(C(=O)c2ccccc2)c1` [Compound 63, (S)-2-(3-Benzoylphenyl)-N-(4-hydroxyphenethyl)-N-propylpropanamide], which “stability in the C3H10T1/2 cell cultures” value is on record?
A: stable

Q: For `C[C@H](C(=O)NCCc1ccc(O)c(O)c1)c1cccc(C(=O)c2ccccc2)c1` [Compound 50, (S)-2-(3-Benzoylphenyl)-N-(3,4-dihydroxyphenethyl)propanamide], which “stability in the C3H10T1/2 cell cultures” value is on record?
A: significant degradation

Q: Which “stability in the C3H10T1/2 cell cultures” value does the source give for `C[C@H](C(=O)N(CCc1ccc(O)cc1)CCc1ccc(O)cc1)c1cccc(C(=O)c2ccccc2)c1` [Compound 65, (S)-2-(3-Benzoylphenyl)-N,N-bis(4-hydroxyphenethyl)propanamide] here?
A: stable

Tested on: BJ-hTERT cells
Assay: Cell viability assay
Format: cell-based
Settings: noncancerous human skin fibroblasts, 40 µM, 72 h
Method in brief: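 Cells plated in 384-well format 24 h before dosing. A 10-mM DMSO stock was diluted in EMEM to 160 µM (4×) and added in triplicate to a final 40 µM. Incubated 68 h at 37 °C, then Alamar Blue for 4 h at 37 °C. Fluorescence read at ex 510 / em 590 nm; viability expressed relative to DMSO control wells.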

Q: For `CCCN(CCc1ccc(O)cc1)C(=O)[C@@H](C)c1cccc(C(=O)c2ccccc2)c1` [Compound 63, (S)-2-(3-Benzoylphenyl)-N-(4-hydroxyphenethyl)-N-propylpropanamide], which “cell viability / toxicity, BJ-hTERT” value is on record?
A: without showing toxicity

Q: With `C[C@H](CNC(=O)NCCc1ccc(O)cc1)c1cccc(C(=O)c2ccccc2)c1` [Compound 60, (S)-1-(2-(3-Benzoylphenyl)propyl)-3-(4-hydroxyphenethyl)urea] as the compound, how does the “cell viability / toxicity, BJ-hTERT” value read?
A: toxic

Q: With `C[C@H](CNC(=O)Nc1ccc(O)cc1)c1cccc(C(=O)c2ccccc2)c1` [Compound 59, (S)-1-(2-(3-Benzoylphenyl)propyl)-3-(4-hydroxyphenyl)urea] as the compound, how does the “cell viability / toxicity, BJ-hTERT” value read?
A: toxic
